From ChEMBL document CHEMBL1221207, “Expanding the promiscuity of a natural-product glycosyltransferase by directed evolution” (Nat Chem Biol, 2007)
Residue numbers refer to the chain shown, from its start.

Assays:
[1] = tested on: T1, Oleandomycin glycosyltransferase (Streptomyces antibioticus), Q53685 [P67T,S132F,A242V]; test: Activity of Streptomyces antibioticus OleD P67T/S132F/A242V mutant assessed as conversion rate of compound to produce glucoside 3 using NDP sugar UDP-6-deoxy-glucose after 3 hrs by HPLC
T1 sequence (whole entry): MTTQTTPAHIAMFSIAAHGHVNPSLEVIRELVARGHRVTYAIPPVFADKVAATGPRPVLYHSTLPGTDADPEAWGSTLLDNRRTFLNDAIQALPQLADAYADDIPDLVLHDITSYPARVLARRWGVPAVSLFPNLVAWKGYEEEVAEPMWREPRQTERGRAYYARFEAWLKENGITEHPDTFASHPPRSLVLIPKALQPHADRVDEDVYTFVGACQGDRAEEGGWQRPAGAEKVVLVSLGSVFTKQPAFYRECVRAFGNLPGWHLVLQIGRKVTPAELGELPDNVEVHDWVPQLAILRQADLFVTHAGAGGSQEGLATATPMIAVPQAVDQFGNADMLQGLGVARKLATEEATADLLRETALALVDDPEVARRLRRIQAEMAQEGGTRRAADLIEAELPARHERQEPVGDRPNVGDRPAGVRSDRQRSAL
Procedure, shortened: (§1)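 End-point donor-specificity assay with purified OleD enzyme. Percentage conversion was read after 3 h. Quenched reactions were run by reverse-phase C18 HPLC with a 10–90% CH3CN gradient in 0.1% formic acid/H2O over 20 min at 1 ml min–1, with detection at 254 nm. Products were identified by LC-MS, by comparison to standards where available, and by fluorescence.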

[2] = tested on: T2, Oleandomycin glycosyltransferase (Streptomyces antibioticus), Q53685 [A242V]; test: Activity of Streptomyces antibioticus OleD A242V mutant assessed as conversion rate of compound to produce glucoside 3 using NDP sugar donor UDP-xylose after 3 hrs by HPLC; procedure, shortened: as §1
T2 sequence (whole entry): T1 sequence (whole entry) with T67P, F132S

[3] = tested on: T3, Oleandomycin glycosyltransferase (Streptomyces antibioticus), Q53685 [P67T]; test: Activity of Streptomyces antibioticus OleD P67T mutant assessed as conversion rate of compound to produce glucoside 3 using NDP sugar donor UDP-6-azido-glucose after 3 hrs by HPLC; procedure, shortened: as §1
T3 sequence (whole entry): T1 sequence (whole entry) with F132S, V242A

[4] = target: T4, Oleandomycin glycosyltransferase (Streptomyces antibioticus) (UniProt Q53685); test: Activity at Streptomyces antibioticus wild-type OleD assessed as as rate of glucoside formation measured as nanomoles of product formed per minute per mg of enzyme
T4 sequence (whole entry): T1 sequence (whole entry) with T67P, F132S, V242A

[5] = tested on: T5, Oleandomycin glycosyltransferase (Streptomyces antibioticus), Q53685 [S132F]; test: Activity of Streptomyces antibioticus OleD S132F mutant assessed as conversion rate of compound to produce glucoside 3 using NDP sugar donor UDP-xylose after 3 hrs by HPLC; procedure, shortened: as §1
T5 sequence (whole entry): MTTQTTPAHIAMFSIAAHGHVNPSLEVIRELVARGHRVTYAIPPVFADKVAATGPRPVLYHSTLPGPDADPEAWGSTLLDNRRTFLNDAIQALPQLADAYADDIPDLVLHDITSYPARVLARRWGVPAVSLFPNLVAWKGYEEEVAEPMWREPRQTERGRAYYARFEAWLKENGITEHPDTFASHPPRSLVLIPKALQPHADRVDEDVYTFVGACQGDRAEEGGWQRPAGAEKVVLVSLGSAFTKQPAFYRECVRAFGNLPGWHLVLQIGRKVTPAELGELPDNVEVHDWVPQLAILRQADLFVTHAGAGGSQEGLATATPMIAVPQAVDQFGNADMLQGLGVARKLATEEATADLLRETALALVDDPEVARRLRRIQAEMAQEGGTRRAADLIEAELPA

[6] = tested on: T5, Oleandomycin glycosyltransferase (Streptomyces antibioticus), Q53685 [S132F]; test: Activity of Streptomyces antibioticus OleD S132F mutant assessed as conversion rate of compound to produce glucoside 3 using NDP sugar donor UDP-glucose after 3 hrs by HPLC; procedure, shortened: as §1
[7] = tested on: T2, Oleandomycin glycosyltransferase (Streptomyces antibioticus), Q53685 [A242V]; test: Activity of Streptomyces antibioticus OleD A242V mutant assessed as as rate of glucoside formation measured as nanomoles of product formed per minute per mg of enzyme
[8] = tested on: T1, Oleandomycin glycosyltransferase (Streptomyces antibioticus), Q53685 [P67T,S132F,A242V]; test: Activity of Streptomyces antibioticus OleD P67T/S132F/A242V mutant assessed as conversion rate of compound to produce glucoside 3 using NDP sugar donor UDP-2-amino-glucose after 3 hrs by HPLC; procedure, shortened: as §1
[9] = tested on: T5, Oleandomycin glycosyltransferase (Streptomyces antibioticus), Q53685 [S132F]; test: Activity of Streptomyces antibioticus OleD S132F mutant assessed as conversion rate of compound to produce glucoside 3 using NDP sugar donor UDP-6-deoxy-glucose after 3 hrs by HPLC; procedure, shortened: as §1

Cc1cc(=O)oc2cc(O)ccc12
Activity [1]: 85% | Activity [2]: 2% | Activity [3]: 2% | Activity [4]: 2.5 nmol/min | Activity [5]: 1.5% | Activity [6]: 48% | Activity [7]: 5.4 nmol/min | Activity [8]: 24% | Activity [9]: 10%
